Laboratory results taken from ChEMBL document CHEMBL3044653, “Synthesis and herbicidal activity of 2-(substituted phenoxyacetoxy)alkyl-5,5-dimethyl-1,3,2-dioxaphosphinan-2-one” (J Agric Food Chem, 2012).

Key:
Digitaria sanguinalis [1] = test: Post-emergence herbicidal activity against Digitaria sanguinalis (hairy crabgrass) assessed as inhibition at 75 g/hectare treated at one-leaf stage by green house assay; format: functional
Method in brief: (§1)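 Monocot weeds were sprayed postemergence in the greenhouse at the one-leaf stage with diluted formulation solutions. Primary dose was 150 g ai/ha, with follow-up doses of 75 and 37.5 g ai/ha for selected compounds. Activity is scored as percent herbicidal damage compared with an untreated control.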

Setaria viridis [2] = test: Post-emergence herbicidal activity against Setaria viridis (green foxtail) assessed as inhibition at 75 g/hectare treated at one-leaf stage by green house assay; format: functional; method in brief: as §1
Chenopodium album [3] = test: Post-emergence herbicidal activity against Chenopodium album assessed as inhibition at 150 g/hectare by green house assay; format: functional
Glycine max = test: Toxicity in Glycine max (soybean) plant assessed as inhibition at 150 g/hectare; format: organism-based; settings: in vivo
Method in brief: (§2)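 For crop selectivity, conventional crop varieties were planted in 12 cm diameter plots and given a postemergence treatment at 150 g ai/ha. Injury was scored as percent inhibition, with 0–10% classed as safe to the crop.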

Ipomoea nil [4] = test: Post-emergence herbicidal activity against Ipomoea nil (Japanese morning glory) assessed as inhibition at 75 g/hectare by green house assay; format: functional
Eclipta prostrata [5] = test: Post-emergence herbicidal activity against Eclipta prostrata assessed as inhibition at 37.5 g/hectare treated at two-leaf stage by green house assay; format: functional
Method in brief: (§3)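 Greenhouse postemergence spray of diluted formulation solutions onto broadleaf weeds at the two-leaf stage. Primary screen at 150 g ai/ha, with selected compounds retested at 75 and 37.5 g ai/ha. Abutilon was tested at 150 g ai/ha only. Read-out is percent herbicidal damage relative to an untreated control.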

Brassica juncea [6] = test: Post-emergence herbicidal activity against Brassica juncea assessed as inhibition at 75 g/hectare treated at two-leaf stage by green house assay; format: functional; method in brief: as §3
Amaranthus retroflexus [7] = test: Post-emergence herbicidal activity against Amaranthus retroflexus assessed as inhibition at 75 g/hectare by green house assay; format: functional
Chenopodium album [8] = test: Post-emergence herbicidal activity against Chenopodium album assessed as inhibition at 75 g/hectare by green house assay; format: functional
Ammannia baccifera [9] = test: Post-emergence herbicidal activity against Ammannia baccifera assessed as inhibition at 150 g/hectare by green house assay; format: functional
Brassica juncea [10] = test: Post-emergence herbicidal activity against Brassica juncea assessed as inhibition at 37.5 g/hectare treated at two-leaf stage by green house assay; format: functional; method in brief: as §3
Echinochloa crus-galli [11] = test: Post-emergence herbicidal activity against Echinochloa crus-galli (barnyard grass) assessed as inhibition at 150 g/hectare treated at one-leaf stage by green house assay; format: functional; method in brief: as §1
Ipomoea nil [12] = test: Post-emergence herbicidal activity against Ipomoea nil (Japanese morning glory) assessed as inhibition at 150 g/hectare by green house assay; format: functional
Pontederia vaginalis [13] = test: Post-emergence herbicidal activity against Monochoria vaginalis assessed as inhibition at 150 g/hectare by green house assay; format: functional
Amaranthus retroflexus [14] = test: Post-emergence herbicidal activity against Amaranthus retroflexus assessed as inhibition at 150 g/hectare treated at two-leaf stage by green house assay; format: functional; method in brief: as §3
Oryza sativa = test: Toxicity in Oryza sativa (rice) plant assessed as inhibition at 150 g/hectare; format: organism-based; settings: in vivo; method in brief: as §2
Echinochloa crus-galli [15] = test: Post-emergence herbicidal activity against Echinochloa crus-galli (barnyard grass) assessed as inhibition at 37.5 g/hectare treated at one-leaf stage by green house assay; format: functional; method in brief: as §1
Echinochloa crus-galli [16] = test: Post-emergence herbicidal activity against Echinochloa crus-galli (barnyard grass) assessed as inhibition at 75 g/hectare treated at one-leaf stage by green house assay; format: functional; method in brief: as §1
[17] = test system: Brassica rapa subsp. chinensis; test: Post-emergence herbicidal activity against Brassica rapa subsp. chinensis assessed as inhibition at 75 g/hectare by green house assay; format: functional
Digitaria sanguinalis [18] = test: Post-emergence herbicidal activity against Digitaria sanguinalis (hairy crabgrass) assessed as inhibition at 37.5 g/hectare treated at one-leaf stage by green house assay; format: functional; method in brief: as §1
Digitaria sanguinalis [19] = test: Post-emergence herbicidal activity against Digitaria sanguinalis (hairy crabgrass) assessed as inhibition at 150 g/hectare treated at one-leaf stage by green house assay; format: functional; method in brief: as §1
Setaria viridis [20] = test: Post-emergence herbicidal activity against Setaria viridis (green foxtail) assessed as inhibition at 37.5 g/hectare treated at one-leaf stage by green house assay; format: functional; method in brief: as §1
Amaranthus retroflexus [21] = test: Post-emergence herbicidal activity against Amaranthus retroflexus assessed as inhibition at 75 g/hectare treated at two-leaf stage by green house assay; format: functional; method in brief: as §3
Eclipta prostrata [22] = test: Post-emergence herbicidal activity against Eclipta prostrata assessed as inhibition at 75 g/hectare treated at two-leaf stage by green house assay; format: functional; method in brief: as §3
Amaranthus retroflexus [23] = test: Post-emergence herbicidal activity against Amaranthus retroflexus assessed as inhibition at 37.5 g/hectare treated at two-leaf stage by green house assay; format: functional; method in brief: as §3
Zea mays = test: Toxicity in Zea mays (maize) plant assessed as inhibition at 150 g/hectare; format: organism-based; settings: in vivo; method in brief: as §2
[24] = test system: Brassica rapa subsp. chinensis; test: Post-emergence herbicidal activity against Brassica rapa subsp. chinensis assessed as inhibition at 150 g/hectare by green house assay; format: functional
Triticum aestivum = test: Toxicity in Triticum aestivum (wheat) plant assessed as inhibition at 150 g/hectare; format: organism-based; settings: in vivo; method in brief: as §2
Brassica juncea [25] = test: Post-emergence herbicidal activity against Brassica juncea assessed as inhibition at 75 g/hectare by green house assay; format: functional
Brassica juncea [26] = test: Post-emergence herbicidal activity against Brassica juncea assessed as inhibition at 150 g/hectare by green house assay; format: functional
Eclipta prostrata [27] = test: Post-emergence herbicidal activity against Eclipta prostrata assessed as inhibition at 150 g/hectare treated at two-leaf stage by green house assay; format: functional; method in brief: as §3
Pontederia vaginalis [28] = test: Post-emergence herbicidal activity against Monochoria vaginalis assessed as inhibition at 75 g/hectare by green house assay; format: functional
Radish [29] = test: Post-emergence herbicidal activity against Raphanus sativus (radish) assessed as inhibition at 150 g/hectare by green house assay; format: functional
Ammannia baccifera [30] = test: Post-emergence herbicidal activity against Ammannia baccifera assessed as inhibition at 75 g/hectare by green house assay; format: functional
Setaria viridis [31] = test: Post-emergence herbicidal activity against Setaria viridis (green foxtail) assessed as inhibition at 150 g/hectare treated at one-leaf stage by green house assay; format: functional; method in brief: as §1
Brassica juncea [32] = test: Post-emergence herbicidal activity against Brassica juncea assessed as inhibition at 150 g/hectare treated at two-leaf stage by green house assay; format: functional; method in brief: as §3
Brassica napus = test: Toxicity in Brassica napus (oilseed rape) assessed as inhibition at 150 g/hectare; format: functional; method in brief: as §2
Abutilon theophrasti = test: Post-emergence herbicidal activity against Abutilon theophrasti (velvetleaf) assessed as inhibition at 150 g/hectare treated at two-leaf stage by green house assay; format: functional; method in brief: as §3
Radish [33] = test: Post-emergence herbicidal activity against Raphanus sativus (radish) assessed as inhibition at 75 g/hectare by green house assay; format: functional
Amaranthus retroflexus [34] = test: Post-emergence herbicidal activity against Amaranthus retroflexus assessed as inhibition at 150 g/hectare by green house assay; format: functional
Gossypium hirsutum = test: Toxicity in Gossypium hirsutum (cotton) plant assessed as inhibition at 150 g/hectare; format: organism-based; settings: in vivo; method in brief: as §2
[35] = test system: Brassica rapa subsp. oleifera; test: Post-emergence herbicidal activity against Brassica rapa subsp. oleifera assessed as inhibition at 75 g/hectare by green house assay; format: functional
Brassica oleracea [36] = test: Post-emergence herbicidal activity against Brassica oleracea assessed as inhibition at 150 g/hectare by green house assay; format: functional
[37] = test system: Brassica rapa subsp. oleifera; test: Post-emergence herbicidal activity against Brassica rapa subsp. oleifera assessed as inhibition at 150 g/hectare by green house assay; format: functional
Brassica oleracea [38] = test: Post-emergence herbicidal activity against Brassica oleracea assessed as inhibition at 75 g/hectare by green house assay; format: functional

Cc1cc(Cl)ccc1OCC(=O)OC(C)P1(=O)OCC(C)(C)CO1 (stereo unspecified)
inhibition at 75 g/ha (Digitaria sanguinalis [1]): 0% | inhibition at 75 g/ha (Setaria viridis [2]): 0% | inhibition at 150 g/ha (Chenopodium album [3]): 75% | inhibition (INH) (Glycine max): 20% | inhibition at 75 g/ha (Ipomoea nil [4]): 100% | inhibition at 37.5 g/ha (Eclipta prostrata [5]): 80% | inhibition at 75 g/ha (Brassica juncea [6]): 100% | inhibition at 75 g/ha (Amaranthus retroflexus [7]): 100% | inhibition at 75 g/ha (Chenopodium album [8]): 70% | inhibition at 150 g/ha (Ammannia baccifera [9]): 100% | inhibition at 37.5 g/ha (Brassica juncea [10]): 80% | inhibition at 150 g/ha (Echinochloa crus-galli [11]): 30% | inhibition at 150 g/ha (Ipomoea nil [12]): 100% | inhibition at 150 g/ha (Pontederia vaginalis [13]): 100% | inhibition at 150 g/ha (Amaranthus retroflexus [14]): 100% | inhibition (INH) (Oryza sativa): 10% | inhibition at 37.5 g/ha (Echinochloa crus-galli [15]): 0% | inhibition at 75 g/ha (Echinochloa crus-galli [16]): 0% | inhibition at 75 g/ha [17]: 70% | inhibition at 37.5 g/ha (Digitaria sanguinalis [18]): 0% | inhibition at 150 g/ha (Digitaria sanguinalis [19]): 0% | inhibition at 37.5 g/ha (Setaria viridis [20]): 0% | inhibition at 75 g/ha (Amaranthus retroflexus [21]): 100% | inhibition at 75 g/ha (Eclipta prostrata [22]): 85% | inhibition at 37.5 g/ha (Amaranthus retroflexus [23]): 80% | inhibition (INH) (Zea mays): 0% | inhibition at 150 g/ha [24]: 80% | inhibition (INH) (Triticum aestivum): 0% | inhibition at 75 g/ha (Brassica juncea [25]): 100% | inhibition at 150 g/ha (Brassica juncea [26]): 100% | inhibition at 150 g/ha (Eclipta prostrata [27]): 90% | inhibition at 75 g/ha (Pontederia vaginalis [28]): 100% | inhibition at 150 g/ha (Radish [29]): 80% | inhibition at 75 g/ha (Ammannia baccifera [30]): 100% | inhibition at 150 g/ha (Setaria viridis [31]): 0% | inhibition at 150 g/ha (Brassica juncea [32]): 100% | inhibition at 150 g/ha (Brassica napus): 40% | inhibition at 150 g/ha (Abutilon theophrasti): 100% | inhibition at 75 g/ha (Radish [33]): 80% | inhibition at 150 g/ha (Amaranthus retroflexus [34]): 100% | inhibition (INH) (Gossypium hirsutum): 20%

CC(OC(=O)COc1ccc(Cl)cc1Cl)P1(=O)OCC(C)(C)CO1 (stereo unspecified)
inhibition at 75 g/ha (Digitaria sanguinalis [1]): 0% | inhibition at 75 g/ha (Setaria viridis [2]): 0% | inhibition at 150 g/ha (Chenopodium album [3]): 85% | inhibition (INH) (Glycine max): 30% | inhibition at 75 g/ha (Ipomoea nil [4]): 100% | inhibition at 37.5 g/ha (Eclipta prostrata [5]): 50% | inhibition at 75 g/ha (Brassica juncea [6]): 95% | inhibition at 75 g/ha [35]: 90% | inhibition at 75 g/ha (Amaranthus retroflexus [7]): 75% | inhibition at 75 g/ha (Chenopodium album [8]): 80% | inhibition at 150 g/ha (Ammannia baccifera [9]): 100% | inhibition at 37.5 g/ha (Brassica juncea [10]): 90% | inhibition at 150 g/ha (Echinochloa crus-galli [11]): 30% | inhibition at 150 g/ha (Ipomoea nil [12]): 100% | inhibition at 150 g/ha (Pontederia vaginalis [13]): 100% | inhibition at 150 g/ha (Amaranthus retroflexus [14]): 95% | inhibition (INH) (Oryza sativa): 10% | inhibition at 37.5 g/ha (Echinochloa crus-galli [15]): 0% | inhibition at 75 g/ha (Echinochloa crus-galli [16]): 0% | inhibition at 150 g/ha (Brassica oleracea [36]): 90% | inhibition at 75 g/ha [17]: 80% | inhibition at 37.5 g/ha (Digitaria sanguinalis [18]): 0% | inhibition at 150 g/ha (Digitaria sanguinalis [19]): 30% | inhibition at 37.5 g/ha (Setaria viridis [20]): 0% | inhibition at 75 g/ha (Amaranthus retroflexus [21]): 75% | inhibition at 75 g/ha (Eclipta prostrata [22]): 70% | inhibition at 37.5 g/ha (Amaranthus retroflexus [23]): 70% | inhibition (INH) (Zea mays): 0% | inhibition at 150 g/ha [24]: 85% | inhibition (INH) (Triticum aestivum): 0% | inhibition at 75 g/ha (Brassica juncea [25]): 95% | inhibition at 150 g/ha (Brassica juncea [26]): 95% | inhibition at 150 g/ha (Eclipta prostrata [27]): 85% | inhibition at 75 g/ha (Pontederia vaginalis [28]): 100% | inhibition at 150 g/ha (Radish [29]): 95% | inhibition at 75 g/ha (Ammannia baccifera [30]): 100% | inhibition at 150 g/ha (Setaria viridis [31]): 30% | inhibition at 150 g/ha (Brassica juncea [32]): 95% | inhibition at 150 g/ha (Brassica napus): 40% | inhibition at 150 g/ha (Abutilon theophrasti): 95% | inhibition at 150 g/ha [37]: 100% | inhibition at 75 g/ha (Radish [33]): 90% | inhibition at 150 g/ha (Amaranthus retroflexus [34]): 95% | inhibition at 75 g/ha (Brassica oleracea [38]): 80% | inhibition (INH) (Gossypium hirsutum): 30%
